Test results as given in ChEMBL document CHEMBL1123083, “Synthesis and antiherpetic activity of (S)-, (R)-, and (+/-)-9-[(2,3-dihydroxy-1-propoxy)methyl]guanine, linear isomers of 2'-nor-2'-deoxyguanosine” (J Med Chem, 1985).
Converted amounts (≈) assume the structure as drawn. The source made the active and inactive calls. No cut-off for these calls is given here.

Columns and labels:
Human alphaherpesvirus 1 [1] = experiment: Efficacy was evaluated against Oraficial HSV-1 infection in mice with lesions administered orally at a dose 0.8 mg/kg per day.; type: ADME, organism-based; design: route oral; conditions: mouse, in vivo, po
In short: (§1)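 HSV-1 strain S inoculated in the orofacial area of mice as previously described. Half-daily doses given by gavage 8 h apart, starting 3 h after infection, for 7 days. On day 7 after infection, mice with lesions per group and average lesion score were recorded (95% confidence interval). Significance was judged against placebo-treated infected mice (p < 0.05).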

Human alphaherpesvirus 1 [2] = experiment: Efficacy was evaluated against Oraficial HSV-1 infection in mice with lesions administered topically at a dose 0.25 mg/kg per day.; type: ADME, organism-based; conditions: mouse, in vivo
In short: (§2)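 Mice were infected orofacially with HSV-1 strain S. Each treatment was 10 μL of compound at the stated percent concentration in a hydroalcoholic vehicle. Application began 3 h after infection and was repeated at 3-h intervals: three treatments on day 1 and four on each of the next 2 days. Lesion incidence and average lesion score were read on day 7 (95% CI). Significance was judged against placebo (p < 0.05).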

Human alphaherpesvirus 1 [3] = experiment: Evaluated for DNA polymerase inhibition activity against herpes simplex virus-1 (HSV-1); type: functional
In short: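 Step II mixture supplied the phosphorylated test material. Step I: compound with HSV-1 thymidine kinase, 4 h, 37 °C. Step II: then HSV-1-infected HeLa crude extract plus GMP kinase, overnight, 30 °C. A 20 μL sample went to a 1 h, 37 °C DNA polymerase assay at pH 8 with activated salmon sperm DNA, 0.05 mM each dNTP ([³H]dTTP) and infected HeLa extract. (NH₄)₂SO₄ 0.1 M was present for the viral enzyme and omitted for the cellular polymerases. Read-out: TCA-precipitable radioactivity.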

Human alphaherpesvirus 1 [4] = experiment: Efficacy was evaluated against Oraficial HSV-1 infection in mice with lesions administered topically at a dose 1 mg/kg per day; Tested mice 10; type: ADME, organism-based; conditions: mouse, in vivo; in short: as §2
Human alphaherpesvirus 2 = experiment: In vitro anti viral activity tested against HSV-2(Curtis) virus on Rabbit kidney cell cultures; 1-3; type: functional; conditions: Human alphaherpesvirus 2, kidney; read-out: ED50 (the source's name)
In short: (§3)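 Confluent primary rabbit kidney monolayers were preincubated with serial drug dilutions in EMEM with 2% fetal calf serum and neomycin. They were then challenged with about 10 TCID50 of HSV-1 Schooler or HSV-2 Curtis and incubated at 37 °C. Cytopathology was scored on day 5. ED50 is the concentration preventing cytopathology in half of the infected cultures.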

Human alphaherpesvirus 1 [5] = experiment: Efficacy was evaluated against Oraficial HSV-1 infection in mice with lesions administered orally at a dose 3.1 mg/kg per day; Tested mice 10; type: organism-based; design: route oral; conditions: mouse, in vivo, po; in short: as §1
Human alphaherpesvirus 1 [6] = experiment: Efficacy was evaluated against Systemic HSV-1 infection in mice at a daily dose of 50 mg/kg administered orally; Tested mice 10; type: organism-based; design: dose 50 mg/kg; conditions: mouse, in vivo, po
In short: (§4)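 Mixed-sex ICR/Ha mice (10–20 g) were infected intraperitoneally with 50–100 LD50 of HSV-1 Schooler. Oral dosing of 0.1 mL twice daily for 7 days began immediately after infection. Groups were of about 10 mice. Deaths were recorded daily for 15 days, giving survivors/total and mean survival time with 95% CI. Significance was judged against placebo-treated infected mice using transformed survival times.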

Human alphaherpesvirus 1 [7] = experiment: Efficacy was evaluated against Oraficial HSV-1 infection in mice with lesions administered topically at a dose 0.06 mg/kg per day.; type: ADME, organism-based; conditions: mouse, in vivo; in short: as §2
Human alphaherpesvirus 1 [8] = experiment: Efficacy was evaluated against Oraficial HSV-1 infection in mice with lesions administered topically at a dose 0.25 mg/kg per day; Tested mice 10; type: ADME, organism-based; conditions: mouse, in vivo; in short: as §2
Human alphaherpesvirus 1 [9] = experiment: Efficacy was evaluated against Systemic HSV-1 infection in mice at a daily dose of 12.5 mg/kg administered subcutaneously; Tested mice 10; type: organism-based; design: dose 12.5 mg/kg, route subcutaneous; conditions: mouse, in vivo, sc
In short: (§5)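 ICR/Ha mice (10–20 g, mixed sex) were infected intraperitoneally with 50–100 LD50 of HSV-1 Schooler. Subcutaneous dosing of 0.1 mL twice daily for 4 days started immediately after infection. Groups were of about 10 mice. Survival was recorded daily for 15 days and reported as survivors/total and mean survival time (95% CI). Transformed survival times were compared with placebo-treated infected mice (p < 0.05).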

Human alphaherpesvirus 1 [10] = experiment: Efficacy was evaluated against Systemic HSV-1 infection in mice at a daily dose of 3.1 mg/kg administered subcutaneously.; type: ADME, organism-based; design: dose 3.1 mg/kg, route subcutaneous; conditions: mouse, in vivo, sc; in short: as §5
Human alphaherpesvirus 1 [11] = experiment: Efficacy was evaluated against Oraficial HSV-1 infection in mice with lesions administered topically at a dose 0.06 mg/kg per day; Tested mice 10; type: ADME, organism-based; conditions: mouse, in vivo; in short: as §2
Human alphaherpesvirus 1 [12] = experiment: Efficacy was evaluated against Systemic HSV-1 infection in mice at a daily dose of 3.1 mg/kg administered orally; Tested mice 10; type: organism-based; design: dose 3.1 mg/kg; conditions: mouse, in vivo, po; in short: as §4
Human alphaherpesvirus 1 [13] = experiment: Efficacy was evaluated against Systemic HSV-1 infection in mice at a daily dose of 12.5 mg/kg administered orally; Tested mice 9; type: organism-based; design: dose 12.5 mg/kg; conditions: mouse, in vivo, po; in short: as §4
Human alphaherpesvirus 1 [14] = experiment: Efficacy was evaluated against Oraficial HSV-1 infection in mice with lesions administered topically at a dose 0.02 mg/kg per day.; type: ADME, organism-based; conditions: mouse, in vivo; in short: as §2
Human alphaherpesvirus 1 [15] = experiment: Efficacy was evaluated against Systemic HSV-1 infection in mice at a daily dose of 3.1 mg/kg administered subcutaneously; Tested mice 10; type: ADME, organism-based; design: dose 3.1 mg/kg, route subcutaneous; conditions: mouse, in vivo, sc; in short: as §5
Human alphaherpesvirus 1 [16] = experiment: Efficacy was evaluated against Systemic HSV-1 infection in mice at a daily dose of 12.5 mg/kg administered subcutaneously.; type: ADME, organism-based; design: dose 12.5 mg/kg, route subcutaneous; conditions: mouse, in vivo, sc; in short: as §5
Human alphaherpesvirus 1 [17] = experiment: Efficacy was evaluated against Oraficial HSV-1 infection in mice with lesions administered orally at a dose 12.5 mg/kg per day; Tested mice 10; type: organism-based; design: route oral; conditions: mouse, in vivo, po; in short: as §1
Human alphaherpesvirus 1 [18] = experiment: Efficacy was evaluated against Oraficial HSV-1 infection in mice with lesions administered topically at a dose 0.02 mg/kg per day; Tested mice 10; type: ADME, organism-based; conditions: mouse, in vivo; in short: as §2
Human alphaherpesvirus 1 [19] = experiment: Efficacy was evaluated against Oraficial HSV-1 infection in mice with lesions administered orally at a dose 50 mg/kg per day.; type: ADME, organism-based; design: route oral; conditions: mouse, in vivo, po; in short: as §1
[20] = system: DNA polymerase (Homo sapiens); experiment: Evaluated for DNA polymerase inhibition activity against HeLa cells.
Human alphaherpesvirus 1 [21] = experiment: Efficacy was evaluated against Systemic HSV-1 infection in mice at a daily dose of 12.5 mg/kg administered orally.; type: ADME, organism-based; design: dose 12.5 mg/kg; conditions: mouse, in vivo, po; in short: as §4
Human alphaherpesvirus 1 [22] = experiment: Efficacy was evaluated against Systemic HSV-1 infection in mice at a daily dose of 0.8 mg/kg administered subcutaneously.; type: ADME, organism-based; design: dose 0.8 mg/kg, route subcutaneous; conditions: mouse, in vivo, sc; in short: as §5
Human alphaherpesvirus 1 [23] = experiment: Efficacy was evaluated against Oraficial HSV-1 infection in mice with lesions administered orally at a dose 12.5 mg/kg per day.; type: ADME, organism-based; design: route oral; conditions: mouse, in vivo, po; in short: as §1
Human alphaherpesvirus 1 [24] = experiment: Efficacy was evaluated against Oraficial HSV-1 infection in mice with lesions administered topically at a dose 1 mg/kg per day.; type: ADME, organism-based; conditions: mouse, in vivo; in short: as §2
Human alphaherpesvirus 1 [25] = experiment: Efficacy was evaluated against Systemic HSV-1 infection in mice at a daily dose of 50 mg/kg administered orally.; type: ADME, organism-based; design: dose 50 mg/kg; conditions: mouse, in vivo, po; in short: as §4
Human alphaherpesvirus 1 [26] = experiment: Efficacy was evaluated against Oraficial HSV-1 infection in mice with lesions administered orally at dose 0.8 mg/kg per day; Tested mice 10; type: ADME, organism-based; design: route oral; conditions: mouse, in vivo, po; in short: as §1
Human alphaherpesvirus 1 [27] = experiment: In vitro anti viral activity tested against HSV-1(Schooler) virus on Rabbit kidney cell cultures; 0.5-1.5; type: functional; conditions: Human alphaherpesvirus 1, kidney; read-out: ED50 (the source's name); in short: as §3
Human alphaherpesvirus 1 [28] = experiment: Efficacy was evaluated against Systemic HSV-1 infection in mice at a daily dose of 0.8 mg/kg administered subcutaneously; Tested mice 10; type: organism-based; design: dose 0.8 mg/kg, route subcutaneous; conditions: mouse, in vivo, sc; in short: as §5
Human alphaherpesvirus 1 [29] = experiment: Efficacy was evaluated against Oraficial HSV-1 infection in mice with lesions administered orally at a dose 50 mg/kg per day; Tested mice 10; type: organism-based; design: route oral; conditions: mouse, in vivo, po; in short: as §1
Human alphaherpesvirus 1 [30] = experiment: Efficacy was evaluated against Systemic HSV-1 infection in mice at a daily dose of 3.1 mg/kg administered orally.; type: ADME, organism-based; design: dose 3.1 mg/kg; conditions: mouse, in vivo, po; in short: as §4
Human betaherpesvirus 5 = experiment: In vitro anti viral activity tested against HCMV(AD169) virus on MRC-5 cell monolayers; NA=Not active at 25 ug/mL; type: functional, organism-based; conditions: MRC5
In short: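 MRC-5 monolayers were infected with HCMV AD169 for 1 h at 37 °C. Compound diluted in maintenance medium was then added and incubation continued for 7 days at 37 °C. Monolayers were stained and plaques counted. ED50 is the concentration reducing plaque number by 50%.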

**Q.** `Nc1nc(O)c2ncn(COCC(O)CO)c2n1` (single isomer, unassigned; form 2) [listing 1 of 2 here] was tested. Which Average lesion score (Human alphaherpesvirus 1 [1]) did it give?
**A.** 3.45

**Q.** And the Average lesion score (Human alphaherpesvirus 1 [2])?
**A.** 1.35

**Q.** What about the Inhibition (Human alphaherpesvirus 1 [3]) of the same molecule?
**A.** 57%

**Q.** And the Mice with lesions (Human alphaherpesvirus 1 [4])?
**A.** 2

**Q.** And the EC50 (Human alphaherpesvirus 2)?
**A.** 1 µg/mL (≈ 3.92 µM)

**Q.** What about the Mice with lesions (Human alphaherpesvirus 1 [5]) of the same molecule?
**A.** 8

**Q.** And the Survivors (Human alphaherpesvirus 1 [6])?
**A.** 3

**Q.** What about the Average lesion score (Human alphaherpesvirus 1 [7]) of the same molecule?
**A.** 1.4

**Q.** What about the Mice with lesions (Human alphaherpesvirus 1 [8]) of the same molecule?
**A.** 5

**Q.** And the Survivors (Human alphaherpesvirus 1 [9])?
**A.** 4

**Q.** And the Average survival (Human alphaherpesvirus 1 [10])?
**A.** 7.6 days

**Q.** And the Mice with lesions (Human alphaherpesvirus 1 [11])?
**A.** 6

**Q.** And the Survivors (Human alphaherpesvirus 1 [12])?
**A.** 0

**Q.** And the Survivors (Human alphaherpesvirus 1 [13])?
**A.** 0

**Q.** What about the Average lesion score (Human alphaherpesvirus 1 [14]) of the same molecule?
**A.** 2.75

**Q.** And the Survivors (Human alphaherpesvirus 1 [15])?
**A.** 1

**Q.** And the Average survival (Human alphaherpesvirus 1 [16])?
**A.** 10.7 days

**Q.** What about the Mice with lesions (Human alphaherpesvirus 1 [17]) of the same molecule?
**A.** 5

**Q.** What about the Mice with lesions (Human alphaherpesvirus 1 [18]) of the same molecule?
**A.** 9

**Q.** What about the Average lesion score (Human alphaherpesvirus 1 [19]) of the same molecule?
**A.** 0.15

**Q.** And the Inhibition [20]?
**A.** 10%

**Q.** What about the Average survival (Human alphaherpesvirus 1 [21]) of the same molecule?
**A.** 8.1 days

**Q.** What about the Average survival (Human alphaherpesvirus 1 [22]) of the same molecule?
**A.** 6.7 days

**Q.** What about the Average lesion score (Human alphaherpesvirus 1 [23]) of the same molecule?
**A.** 0.75

**Q.** What about the Average lesion score (Human alphaherpesvirus 1 [24]) of the same molecule?
**A.** 0.4

**Q.** And the Average survival (Human alphaherpesvirus 1 [25])?
**A.** 12.9 days

**Q.** And the Mice with lesions (Human alphaherpesvirus 1 [26])?
**A.** 9

**Q.** And the EC50 (Human alphaherpesvirus 1 [27])?
**A.** 0.5 µg/mL (≈ 1.96 µM)

**Q.** And the Survivors (Human alphaherpesvirus 1 [28])?
**A.** 0

**Q.** And the Mice with lesions (Human alphaherpesvirus 1 [29])?
**A.** 1

**Q.** What about the Average survival (Human alphaherpesvirus 1 [30]) of the same molecule?
**A.** 6.9 days

**Q.** With `Nc1nc(O)c2ncn(COCC(O)CO)c2n1` (single isomer, unassigned; form 2) [listing 2 of 2 here] as the molecule, how does the ED50 (Human betaherpesvirus 5) read?
**A.** inactive
